Measured values published in PubChem BioAssay.
The source made the active and inactive calls.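 How the source made its calls, unless noted: active means potentiation averaged over duplicate wells exceeding buffer-only control mean by more than 3 SD; inactive means the rest.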

How the values were obtained:
[1] = nonspecific flux increase, KCNQ1-free cells – parental CHO cells, counter-screen for KCNQ1 potentiator project (AID 493006;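 active means duplicate-averaged activation above buffer control mean plus 5 SD of those controls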); conditions: parental CHO-K1 cells, FluxOR thallium flux, at 10 µM; hits give high values
How it was run: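 Assay system: Untransfected host CHO-K1 cells with FluxOR thallium dye | Probe or stimulus: Potassium/thallium depolarization pulse | Schedule: Overnight 37 °C plating, 90 min RT dye, 20 min compound | Detection: Kinetic thallium-flux fluorescence | Read-out: Max-minus-min fluorescence over baseline, percent of buffer-to-R-L3 span | Benchmarks: Low control buffer, high control R-L3 activator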

[2] = target: Potassium voltage-gated channel subfamily KQT member 1 (Homo sapiens) (UniProt P51787); experiment: enhancement of KCNQ1 channel thallium flux – FluxOR thallium flux, CHO cells, duplicates, confirmation (AID 493007); conditions: KCNQ1 cell line, FluxOR thallium flux fluorescence, at 10 µM; hits give high values, % of reference activator effect, buffer zero;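 on outcome: cells depolarized by a potassium plus thallium sulfate stimulus after compound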
Chain of Potassium voltage-gated channel subfamily KQT member 1 (Homo sapiens) (P51787 whole entry, looked up): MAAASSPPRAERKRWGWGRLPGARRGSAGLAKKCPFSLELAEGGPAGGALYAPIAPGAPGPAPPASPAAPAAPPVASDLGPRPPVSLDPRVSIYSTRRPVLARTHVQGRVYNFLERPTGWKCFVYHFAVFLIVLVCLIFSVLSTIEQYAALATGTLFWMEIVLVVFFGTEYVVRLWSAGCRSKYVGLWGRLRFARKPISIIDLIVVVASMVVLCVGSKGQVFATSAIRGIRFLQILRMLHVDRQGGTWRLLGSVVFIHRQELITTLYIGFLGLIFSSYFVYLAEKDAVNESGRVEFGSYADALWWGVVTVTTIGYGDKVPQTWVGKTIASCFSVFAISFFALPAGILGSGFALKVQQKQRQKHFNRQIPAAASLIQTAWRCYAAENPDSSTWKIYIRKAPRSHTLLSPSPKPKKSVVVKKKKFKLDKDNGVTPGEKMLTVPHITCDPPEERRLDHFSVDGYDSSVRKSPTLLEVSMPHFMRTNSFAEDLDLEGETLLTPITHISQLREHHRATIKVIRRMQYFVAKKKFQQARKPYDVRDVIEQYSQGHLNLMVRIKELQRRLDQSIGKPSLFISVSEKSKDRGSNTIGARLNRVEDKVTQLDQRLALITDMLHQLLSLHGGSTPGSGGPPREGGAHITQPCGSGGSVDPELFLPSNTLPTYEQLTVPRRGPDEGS
How it was run: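 Material: KCNQ1-expressing CHO cell line; Incubation: FluxOR dye loading 90 min, compound exposure 20 min, room temperature; Detection: FluxOR Tl+ flux fluorescence, 10 s baseline plus 110 s recording; Read-out: percent activation between buffer and R-L3 responses; Control set: buffer-only wells as 0% and R-L3 activator as 100%; Replication: duplicate wells per compound.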

[3] = target: Potassium voltage-gated channel subfamily KQT member 2 (Rattus norvegicus) (UniProt O88943); experiment: KCNQ2 thallium flux enhancement – KCNQ2-CHO-K1 cells, selectivity assay for KCNQ1 potentiator project (AID 493009;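 active means mean duplicate potentiation above the buffer control mean plus 5 SD of buffer wells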;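 further: assay conditions were tuned for KCNQ1 rather than KCNQ2 modulators; signal is max minus min fluorescence divided by baseline after thallium stimulus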); conditions: FluxOR thallium flux fluorescence, at 10 µM; hits give high values, scaled: buffer 0, activator control 100
Chain of Potassium voltage-gated channel subfamily KQT member 2 (Rattus norvegicus) (O88943 whole entry, looked up): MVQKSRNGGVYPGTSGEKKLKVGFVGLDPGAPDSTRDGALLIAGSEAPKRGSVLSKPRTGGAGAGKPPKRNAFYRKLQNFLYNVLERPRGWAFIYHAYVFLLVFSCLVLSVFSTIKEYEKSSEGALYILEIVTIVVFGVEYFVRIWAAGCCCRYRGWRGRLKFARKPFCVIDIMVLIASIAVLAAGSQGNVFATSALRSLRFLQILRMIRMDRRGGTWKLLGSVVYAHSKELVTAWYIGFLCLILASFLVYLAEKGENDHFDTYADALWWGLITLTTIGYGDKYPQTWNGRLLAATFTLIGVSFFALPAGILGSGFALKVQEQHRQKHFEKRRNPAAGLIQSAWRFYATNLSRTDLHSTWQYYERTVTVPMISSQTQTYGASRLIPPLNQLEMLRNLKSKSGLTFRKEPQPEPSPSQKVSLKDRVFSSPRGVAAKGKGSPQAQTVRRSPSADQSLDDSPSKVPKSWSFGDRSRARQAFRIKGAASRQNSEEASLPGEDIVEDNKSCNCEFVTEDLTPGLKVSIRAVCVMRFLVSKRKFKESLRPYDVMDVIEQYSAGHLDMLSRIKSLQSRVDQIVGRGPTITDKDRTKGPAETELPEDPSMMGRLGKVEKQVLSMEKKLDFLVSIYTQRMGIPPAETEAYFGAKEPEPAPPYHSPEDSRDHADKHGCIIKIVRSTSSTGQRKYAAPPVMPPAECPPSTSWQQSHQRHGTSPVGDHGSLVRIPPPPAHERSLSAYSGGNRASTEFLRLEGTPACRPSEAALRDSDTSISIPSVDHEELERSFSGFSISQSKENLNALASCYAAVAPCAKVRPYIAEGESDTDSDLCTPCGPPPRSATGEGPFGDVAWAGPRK

[4] = target: Potassium voltage-gated channel subfamily KQT member 1 (Homo sapiens) (UniProt P51787); experiment: KCNQ1 activators by electrophysiology – IonWorks patch clamp, KCNQ1-CHO cells, orthogonal assay for KCNQ1 potentiator project, confirmation (AID 493184;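 active means current rise at least 3 SD above the untreated control mean in each of two repeat wells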); conditions: automated patch clamp current, at 10 µM; hits give high values
How it was run: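 assay system = KCNQ1-expressing CHO cells | medium = external bath solution at pH 7.4 | probe or stimulus = 2,000 ms depolarization, -90 to +40 mV | compound dosing = 10 µM final, single point | measured by = automated voltage clamp, amphotericin B perforated patch | measure = percent current increase versus pre-compound level | replication = duplicates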

[5] = target: Potassium voltage-gated channel subfamily E member 1 (Homo sapiens) + Potassium voltage-gated channel subfamily KQT member 1 (Homo sapiens) (UniProt P15382+P51787); experiment: KCNQ1-E1 channel activation – thallium flux, CHO-K1 KCNQ1/E1 cells, selectivity assay for KCNQ1 potentiator project, confirmation (AID 493186;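 active means mean duplicate activation above the buffer control mean plus 5 SD of those controls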); conditions: FluxOR thallium flux, at 10 µM; hits give high values
Chain of Potassium voltage-gated channel subfamily E member 1 (Homo sapiens) + Potassium voltage-gated channel subfamily KQT member 1 (Homo sapiens) (P51787 whole entry, looked up): as the sequence (P51787 whole entry, looked up) above
How it was run: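 Test system – CHO-K1 cells with KCNQ1/E1 · Measured by – FluxOR Tl+ flux fluorescence, kinetic read · Controls – buffer low control, R-L3 high control · Times – dye 90 min, compound 20 min, room temperature · Replication – duplicate wells per compound · Doses – one test concentration · Evaluation – fluorescence rise relative to baseline, as percent of R-L3 response above buffer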

| SMILES | outcome [1] | outcome [2] | outcome [3] | outcome [4] | outcome [5] | potentiation [2] | potentiation [3] |
| --- | --- | --- | --- | --- | --- | --- | --- |
| CC1(C)CC(N=c2cc(-c3ccccc3)oc3ccc(Cl)cc23)CC(C)(C)N1 | inactive | inactive | inactive | inactive | inactive |  |  |
| CC12CCC(C/C1=N\N=C1\NC(=O)/C(=C\c3cccc(Br)c3)S1)C2(C)C (stereo not given) | inactive |  |  | inactive | inactive | 51% (active) | 154% (active) |
| S=c1[nH]nc(C2CCCCC2)n1/N=C/c1cccc(Cl)c1Cl | inactive |  | inactive | inactive | inactive | 41% (active) |  |
| CCOC(=O)CNC(=O)N1CCc2ccc(NC(=O)c3ccccc3Cl)cc2C1 | inactive | inactive | inactive | inactive | inactive |  |  |
| Cc1c(C(=O)Nc2ccc(F)cc2)oc2ccc(S(=O)(=O)N3CC(C)CC(C)C3)cc12 (stereo not given) | inactive | inactive | inactive | inactive | inactive |  |  |
| Cn1cccc1C(=O)NNC(=O)COc1ccccc1F | inactive | inactive | inactive | inactive | inactive |  |  |
| Oc1c(Br)cc(Br)cc1CNc1cccc2cccnc12 | inactive |  | inactive | inactive | inactive | 28.5% (active) |  |
| S=c1[nH]cnc2scc(-c3ccc(Br)cc3)c12 | inactive |  |  | inactive | inactive | 32.5% (active) | 147% (active) |
| O=C(CN(CCO)c1ccccc1)Nc1cccc(S(=O)(=O)N2CCCC2)c1 | inactive |  | inactive | inactive | inactive | 22.5% (active) |  |
| CNC(=O)CSc1nc2c(c(=O)n(C)c(=O)n2C)n1Cc1ccc(C)cc1 | inactive | inactive | inactive | inactive | inactive |  |  |
| CCOC(=O)Cc1csc(NC(=S)NC(=O)c2ccc(Cl)cc2)n1 | inactive | inactive | inactive | inactive | inactive |  |  |
| CCN(Cc1ccccc1)C1CCN(Cc2ccccc2)CC1 | inactive | inactive | inactive | inactive | inactive |  |  |
| Nc1nnc(SCC(=O)N2CCN(c3ccccc3)CC2)n1-c1ccccc1 | inactive | inactive | inactive | inactive | inactive |  |  |
| COc1cccc(/C=N/n2c(SC)nnc2-c2ccccc2)c1O | inactive | inactive | inactive | inactive | inactive |  |  |
| CCN(CC)S(=O)(=O)c1ccc(NC(=O)c2cccnc2Cl)c(NC(=O)c2cccnc2Cl)c1 | inactive |  |  | inactive | inactive | 43% (active) | 242% (active) |
| Cn1cccc1/C=N/n1c(-c2ccc(Cl)cc2Cl)n[nH]c1=S | inactive | inactive | inactive | inactive | inactive |  |  |
| COCCOC(=O)/C(=C/c1ccc(OC(=O)c2ccccc2)cc1)C(C)=O | inactive | inactive | inactive | inactive | inactive |  |  |
| Cc1ccc2nc(C3CCN(S(=O)(=O)c4ccc5ccccc5c4)CC3)[nH]c2c1 | inactive | inactive | inactive | inactive | inactive |  |  |
| CC1Oc2ccccc2N(CC(=O)N2CCCCCC2)C1=O (stereo not given) | inactive |  | inactive | inactive | inactive | 27.5% (active) |  |
| CCc1cc(C(=O)N2CCN(c3ccccn3)CC2)sc1C | inactive | inactive | inactive | inactive | inactive |  |  |
| O=C(NC1CCCC1)C(=O)N(Cc1cccnc1)C(C(=O)NC1CCCC1)c1ccco1 (stereo not given) | inactive |  | inactive | inactive | inactive | 35% (active) |  |
| O=c1cc(-c2ccccc2)nc2cc(-c3ccco3)[nH]n12 | inactive | inactive | inactive | inactive | inactive |  |  |
| CN(CC(=O)NCc1ccccc1Cl)CC(=O)Nc1cccc(F)c1 | inactive | inactive | inactive | inactive | inactive |  |  |
| O=C(Nc1ccc(Cl)cc1C(F)(F)F)C(Sc1cccc[n+]1[O-])c1ccccc1 (stereo not given) | inactive | inactive | inactive | inactive | inactive |  |  |
| Cc1cc(C)nc(N/N=C/c2cccc3ccccc23)n1 | inactive | inactive | inactive | inactive | inactive |  |  |
| Cc1ccc(OCC(=O)NNC(=S)NC(=O)C2CCCCC2)c(C)c1 | inactive |  | inactive | inactive | inactive | 26.5% (active) |  |
| O=c1c2cc(Cl)ccc2[nH]c(=S)n1Cc1cccs1 | inactive | inactive |  | inactive | inactive |  | 142% (active) |
| NC(=O)CN1C(=O)NC2(CCOc3ccccc32)C1=O (stereo not given) | inactive | inactive | inactive | inactive | inactive |  |  |
| CC1CCc2c(sc(NC(=O)C(=O)NCc3ccco3)c2C#N)C1 (stereo not given) | inactive | inactive | inactive | inactive | inactive |  |  |
| CC(C1CC2CCC1C2)n1c(-c2ccco2)n[nH]c1=S (stereo not given) | inactive | inactive | inactive | inactive | inactive |  |  |
